A selection: hits, their analogues and other compounds. The true share with any hit is near 2.5%.
TDP2 inh: TDP2 (human) inhibition, absorbance primary screen. O95551. recombinant TDP2, T5PNP hydrolysis, p-nitrophenol absorbance 415 nm. inhibition, % at 12.8 µM. 0.34% of 370,000 active;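 active = inhibition above the mean of all tested compounds plus 3 SD, set per campaign, cut at about 25% in these data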
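Assay system: recombinant human TDP2 / Reagent: T5PNP substrate at 5 mM, a TopII-DNA adduct mimic / Measured by: epi absorbance from released p-nitrophenol / Evaluation: % inhibition relative to enzyme-containing and enzyme-free wells / Control set: enzyme-free and DMSO wells / Replicates: each compound tested once, singlicate / Schedule: enzyme reaction with compound for 2 h at 37 °C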
PRMT1 inh: blocks human protein arginine methyltransferase 1 | AID 652257 | inhibition, % at 2.79 µM | recombinant PRMT1, activity-based probe fluorescence polarization | Q99873 | 1.3% of 370,000 active;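 active = inhibition above about 21% made by adding two undisclosed values, limit read from the data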
GSTO1 counter: counter-screen for RBBP9 inhibitors: inhibitors of human GSTO1; inhibition, % at 5.96 µM; P78417; AID 1974; 1.1% of 300,000 active; recombinant GSTO1, activity-based probe fluorescence polarization;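 active = inhibition above the campaign mean inhibition plus 3 SD, cut at about 35% in these data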
Target sequence (P78417 whole entry, looked up): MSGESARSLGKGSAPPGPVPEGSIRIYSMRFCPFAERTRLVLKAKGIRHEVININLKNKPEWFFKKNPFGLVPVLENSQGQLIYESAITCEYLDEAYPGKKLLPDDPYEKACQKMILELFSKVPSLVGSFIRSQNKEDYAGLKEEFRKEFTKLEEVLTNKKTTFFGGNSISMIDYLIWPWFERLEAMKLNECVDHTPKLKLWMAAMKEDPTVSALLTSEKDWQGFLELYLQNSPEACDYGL
E coli Lon inh: E. coli protease La inhibition | AID 602123 | P0A9M0 | purified E. coli Lon protease, fluorescence polarization | 0.42% of 360,000 active | inhibition, % at 7.94 µM; in the data active = inhibition above about 13%, passing the limit was not always enough
PAD4 FP inh: blocks human protein arginine deiminase 4; Q9UM07; recombinant PAD4, RCA probe fluorescence polarization; inhibition, % at 6.36 µM; 0.41% of 330,000 active; AID 485272;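 active = percent inhibition above a cutoff equal to the mean of all tested compounds plus 3 SD, cut at about 15% in these data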
PRMT1 inh conf: confirmation of human PRMT1 inhibitors | shares compounds with PRMT1 inh | recombinant His-PRMT1, activity-based probe fluorescence polarization | inhibition, % at 2.79 µM | 42% of 3,300 active | AID 687036;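 active = mean inhibition across replicates above the hit cutoff derived for the earlier primary screen, cut at about 22% in these data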
Hits are given with their value; - = inactive; . = no result shown.

SMILES	TDP2 inh	PRMT1 inh	GSTO1 counter	E coli Lon inh	PAD4 FP inh	PRMT1 inh conf
Cc1ccc(N2C(=O)c3ccccc3C2=O)cc1	-	-	-	-	-	.
CCOC1=CC2=C(C(=O)C(Cl)=CC2=O)[C@@H]2CN(S(=O)(=O)c3ccc(C)cc3)[C@@H](c3ccccc3)[C@H]12	-	50	.	-	.	91
Cc1ccc(COC(=O)CN2C(=O)NC3(CCCCC3C)C2=O)cc1 (centres undefined)	-	-	.	-	.	.
Cc1ccc(S(=O)(=O)Nc2nc3ccccc3nc2NCc2ccco2)cc1	-	33.3	-	38.4	-	-
CC(C(=O)NCC(=O)Nc1ccc(F)c(F)c1F)N1CCN(c2ccc(O)cc2)CC1 (centres undefined)	-	28	.	-	-	-
CCOC(=O)[C@H]1[C@H]2COc3ccccc3[C@@H]2N2C(=O)CN(Cc3ccc(C)cc3)C(=O)[C@@]12C	-	50	.	-	-	-
COc1ccc(Br)cc1C=NNC(=O)c1ccncc1	-	-	.	.	.	.
CCc1nnc(NC(=O)CCC(=O)Nc2ccc(Cl)cc2)s1	-	-	-	-	-	.
O=C(NCc1ccco1)c1cnn2c1NC(c1ccccc1)CC2C(F)(F)F (centres undefined)	-	-	-	-	-	.
CC(=O)NC1C(=O)N=C(SCC(=O)NC(C)c2ccccc2)NC1=O (centres undefined)	-	31	-	-	-	-
Oc1cc2c(cc1O)[C@H]1c3ccc(O)c(O)c3OC[C@@]1(O)C2	-	43.0	.	-	-	38.2
COC(=O)C1CN(Cc2ccc(C)cc2)CCS(=O)(=O)N1Cc1cn(Cc2ccc(Cl)cc2)nn1 (centres undefined)	-	-	.	.	.	.
COC(=O)C1=CC(=O)C=C(OC)[C@@]12Oc1cc(C)cc(OC)c1C2=O	-	88	.	.	.	85
Cc1ccc(Nc2c(-c3ccc(C)o3)nc3ncccn23)cc1	-	-	-	-	-	.
Cc1ccc(CNC(=O)OC(C)(C)C)c(/C=C/S(=O)(=O)NCCc2ccccc2)c1	-	29.0	.	.	.	-
CC(C)N1CCCCC(NC(=O)c2ccc(F)cc2)C1=O (centres undefined)	-	-	.	.	.	.
Cc1ccccc1-n1nnnc1SCC(=O)NNC(=O)c1ccc(NC(=O)CC#N)cc1	-	-	.	-	-	.
CCC(=O)OCCNc1cc(Sc2nc3ccccc3[nH]2)c2nonc2c1[N+](=O)[O-]	-	84.0	-	-	-	76.4
O=C1CCCN1CCC1CCN(C2CC(=O)N(Cc3ccc(N4CCCC4=O)cc3)C2=O)CC1 (centres undefined)	-	92.6	-	-	-	-
C[C@H]1[C@@H](c2ccccc2)Oc2c(Cl)cccc2S(=O)(=O)N1C	-	-	.	.	.	.
COC(=O)[C@]12C[C@H](CC(=O)NCc3cccs3)C(=O)N(Cc3ccco3)C1=C[C@H](C(C)C)O[C@@H]2C1CC1	-	-	.	.	.	.
COc1cc(/C=C2/C(=O)NN(c3ccc(C)c(Cl)c3)C2=O)cc([N+](=O)[O-])c1O	-	28	.	-	.	-
Cc1ccccc1NC(=O)c1sc2nc3c(c(-c4ccco4)c2c1N)CCC3	-	44	-	-	-	-
CCCCCCCCNS(=O)(=O)/C=C/c1ccccc1CNC(=O)OC(C)(C)C	-	-	.	.	.	.
COc1ccc(N/C=C2\CCc3ccccc3C2=O)cc1	-	59	-	-	-	44
SMILES	TDP2 inh	PRMT1 inh	GSTO1 counter	E coli Lon inh	PAD4 FP inh	PRMT1 inh conf
CCn1c2ccccc2c2cc(/C=N/n3c(C)nnc3C)ccc21	-	-	-	-	-	.
CC(C)CN(CC(C)C)C(=O)COn1nnc2ccc(S(=O)(=O)N3CCOCC3)cc21	-	-	.	-	-	.
C[C@H]1[C@@H](OC(=O)N2CCOCC2)CC[C@@]23CCCN2C(=O)CCC[C@@H]13	-	-	.	.	.	.
CNC(=O)c1nnsc1S(=O)(=O)c1ccc(Cl)cc1	-	78	.	-	.	72
CSCCOC(=O)C1=C(C)Nc2ccc(C)cc2S1	-	34	-	-	-	-
Fc1cccc(Cc2c(-c3ccco3)nc3ccc(Br)cn23)c1	-	34	.	-	.	-
COc1cc(C(=O)NCc2nnc(SCC(=O)Nc3nc4ccccc4s3)o2)cc(OC)c1OC	-	65	-	-	-	-
C=CCn1c(CSc2ccccc2[N+](=O)[O-])n[nH]c1=S	-	25	-	-	-	-
COc1ccc(C2CC(=O)C(c3ccc(Cl)c(Cl)c3)=CN2Cc2ccccc2)cc1 (centres undefined)	-	-	.	.	.	.
COc1ccc(-c2nc3ccccc3nc2-c2ccc(OC)c(OC)c2)cc1OC	-	-	-	-	-	.

Screening data deposited in PubChem BioAssay by The Scripps Research Institute Molecular Screening Center.
